Source: ChEMBL document CHEMBL3808334, “Synthesis and in vitro evaluation of novel triazine analogues as anticancer agents and their interaction studies with bovine serum albumin” (Eur J Med Chem, 2016)

Key:
Format in all cases: functional
[1] = Growth inhibition of human UO31 cells assessed as cell growth at 10^-4 M incubated for 48 hrs by sulforhodamine B assay; conditions: UO-31, 48 h, read-out: Activity
[2] = Growth inhibition of human SNB75 cells incubated for 48 hrs by sulforhodamine B assay; conditions: SNB-75, 48 h
How it was run: (§1)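 Cells were plated at 5,000–40,000 per well according to doubling time and preincubated 24 h at 37 °C in 5% CO2; time-zero plates were then TCA-fixed. Five concentrations (10-fold or ½-log dilutions, DMSO stock) were incubated 48 h. Cells were TCA-fixed, stained with 0.4% SRB and read at 515 nm. GI50 was taken where [(Ti−Tz)/(C−Tz)]×100 = 50.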

[3] = Growth inhibition of human LOXIMVI cells incubated for 48 hrs by sulforhodamine B assay; conditions: LOX IMVI; how it was run: as §1
[4] = Growth inhibition of human SKOV3 cells incubated for 48 hrs by sulforhodamine B assay; conditions: SK-OV-3, 48 h; how it was run: as §1
A498 [5] = assay: Growth inhibition of human A498 cells incubated for 48 hrs by sulforhodamine B assay; conditions: A498, 48 h
How it was run: (§2)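 Five-dose assay: five concentrations from 10-fold or ½-log serial dilutions. Cells are plated at 5,000–40,000 per well according to doubling time, grown 24 h, then exposed 48 h at 37 °C, 5% CO₂. Fixed with cold 50% TCA (final addition) for 60 min at 4 °C and stained with 0.4% SRB in 1% acetic acid. Bound dye is solubilized in 10 mM Tris base and read at 515 nm. GI₅₀ is where [(Ti−Tz)/(C−Tz)]×100 = 50, with a time-zero plate as Tz.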

EKVX = assay: Growth inhibition of human EKVX cells assessed as cell growth at 10^-7 M incubated for 48 hrs by sulforhodamine B assay; conditions: read-out: Activity
How it was run: (§3)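 Cells seeded at 5,000–40,000/well according to doubling time and preincubated 24 h at 37 °C, 5% CO2. Time-zero plates were TCA-fixed. DMSO concentrate was diluted in medium with 50 µg/ml gentamicin to give five concentrations (10-fold or ½ log steps), then exposed 48 h. Cells were TCA-fixed, stained with 0.4% SRB and read at 515 nm. Percent growth was taken against time-zero and control; GI50, TGI and LC50 derived.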

[6] = Growth inhibition of human DU145 cells assessed as cell growth at 10^-5 M incubated for 48 hrs by sulforhodamine B assay; conditions: DU-145, 48 h, read-out: Activity; how it was run: as §3
NCI-H322M = assay: Growth inhibition of human NCI-H322M cells assessed as cell growth at 10^-4 M incubated for 48 hrs by sulforhodamine B assay; conditions: read-out: Activity
[7] = Growth inhibition of human SNB19 cells assessed as cell growth at 10^-4 M incubated for 48 hrs by sulforhodamine B assay; conditions: SNB-19, 48 h, read-out: Activity
MDA-MB-435 [8] = assay: Growth inhibition of human MDA-MB-435 cells assessed as cell growth at 10^-4 M incubated for 48 hrs by sulforhodamine B assay; conditions: MDA-MB-435, 48 h, read-out: Activity
[9] = Growth inhibition of human OVCAR3 cells assessed as cell growth at 10^-4 M incubated for 48 hrs by sulforhodamine B assay; conditions: OVCAR-3, 48 h, read-out: Activity
[10] = Growth inhibition of human OVCAR5 cells assessed as cell growth at 10^-7 M incubated for 48 hrs by sulforhodamine B assay; conditions: OVCAR-5, 48 h, read-out: Activity
MDA-MB-435 [11] = assay: Growth inhibition of human MDA-MB-435 cells assessed as cell growth at 10 uM incubated for 48 hrs by sulforhodamine B assay; conditions: MDA-MB-435, 48 h, read-out: Activity
ACHN = assay: Growth inhibition of human ACHN cells assessed as cell growth at 10 uM incubated for 48 hrs by sulforhodamine B assay; conditions: read-out: Activity
How it was run: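 One-dose screen at 10 µM final. Cells are plated at 5,000–40,000 per well according to doubling time and preincubated 24 h at 37 °C, 5% CO₂. Compound (DMSO stock diluted in medium with 50 µg/ml gentamicin) is then added for 48 h. Growth percent is read by sulforhodamine B staining, absorbance at 515 nm.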

[12] = Growth inhibition of human HL-60(TB) cells assessed as cell growth at 10^-8 M incubated for 48 hrs by sulforhodamine B assay; conditions: HL-60, 48 h, read-out: Activity
How it was run: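 Cells plated at 5,000–40,000/well according to doubling time and preincubated 24 h at 37 °C, 5% CO₂, with time-zero plates TCA-fixed. Drugs were kept as DMSO concentrates at 400× the top concentration and diluted in medium with 50 µg/ml gentamicin. Five 10-fold or ½-log dilutions were run for 48 h, followed by SRB staining and A515. Percent growth = (Ti−Tz)/(C−Tz)×100, or (Ti−Tz)/Tz×100 when Ti<Tz.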

MCF7 = assay: Growth inhibition of human MCF7 cells assessed as cell growth at 10^-7 M incubated for 48 hrs by sulforhodamine B assay; conditions: MCF7, 48 h, read-out: Activity
[13] = Growth inhibition of human HOP92 cells assessed as cell growth at 10^-6 M incubated for 48 hrs by sulforhodamine B assay; conditions: HOP-92, 48 h, read-out: Activity
[14] = Growth inhibition of human HCT116 cells assessed as cell growth at 10^-6 M incubated for 48 hrs by sulforhodamine B assay; conditions: HCT-116, 48 h, read-out: Activity; how it was run: as §3
NCI-H460 = assay: Growth inhibition of human NCI-H460 cells assessed as cell growth at 10^-8 M incubated for 48 hrs by sulforhodamine B assay; conditions: NCI-H460, 48 h, read-out: Activity
A498 [15] = assay: Growth inhibition of human A498 cells assessed as cell growth at 10^-6 M incubated for 48 hrs by sulforhodamine B assay; conditions: A498, 48 h, read-out: Activity; how it was run: as §2
Malme-3M = assay: Growth inhibition of human MALME-3M cells assessed as cell growth at 10^-5 M incubated for 48 hrs by sulforhodamine B assay; conditions: read-out: Activity
[16] = Growth inhibition of human HL-60(TB) cells assessed as cell growth at 10 uM incubated for 48 hrs by sulforhodamine B assay; conditions: HL-60, 48 h, read-out: Activity
[17] = Growth inhibition of human HOP92 cells assessed as cell growth at 10 uM incubated for 48 hrs by sulforhodamine B assay; conditions: HOP-92, 48 h, read-out: Activity
[18] = Growth inhibition of human colon cancer cells incubated for 48 hrs by sulforhodamine B assay; conditions: Cancer cell lines
[19] = read-out: LC50 (the source's name)
[20] = read-out: pLC50 (the source's name) (converted)

c1ccc(-c2nc(Nc3ccc(-c4nc5ccccc5[nH]4)cc3)nc(N3CCOCC3)n2)cc1
growth at 100 µM [1]: -76%
GI50 ([2]; read-out: GI50): 1640 nM
CC50 [2, 19]: 6.07 µM
TGI ([2]; read-out: TGI): 3.15 µM
GI50 ([2]; read-out: pGI50 (converted)): 1620 nM
CC50 [2, 20]: 6.03 µM
TGI ([2]; read-out: pTGI (converted)): 3.16 µM
GI50 ([3]; read-out: GI50): 489 nM
TGI ([3]; read-out: TGI): 2120 nM
GI50 ([3]; read-out: pGI50 (converted)): 490 nM
TGI ([3]; read-out: pTGI (converted)): 2140 nM
GI50 ([4]; read-out: GI50): 2110 nM
CC50 [4, 19]: 8.47 µM
TGI ([4]; read-out: TGI): 4.23 µM
GI50 ([4]; read-out: pGI50 (converted)): 2090 nM
CC50 [4, 20]: 8.51 µM
TGI ([4]; read-out: pTGI (converted)): 4.27 µM
GI50 (A498 [5]; read-out: GI50): 1090 nM
CC50 (A498 [5]; [19]): 6.31 µM
TGI (A498 [5]; read-out: TGI): 2620 nM
GI50 (A498 [5]; read-out: pGI50 (converted)): 1100 nM
CC50 (A498 [5]; [20]): 6.31 µM
TGI (A498 [5]; read-out: pTGI (converted)): 2630 nM
growth at 0.1 µM (EKVX): 88%
growth at 10 µM [6]: -96%
growth at 100 µM (NCI-H322M): -62%
growth at 100 µM [7]: -48%
growth at 100 µM (MDA-MB-435 [8]): -86%
growth at 100 µM [9]: -100%
growth at 0.1 µM [10]: 99%
growth at 10 µM (MDA-MB-435 [11]): -81.1%
growth at 10 µM (ACHN): -58.9%
growth at 0.01 µM [12]: 73%
growth at 0.1 µM (MCF7): 92%
growth at 1 µM [13]: 70%
growth at 1 µM [14]: 16%
growth at 0.01 µM (NCI-H460): 103%
growth at 1 µM (A498 [15]): 55%
growth at 10 µM (Malme-3M): -73%
growth at 10 µM [16]: -32.7%
growth at 10 µM [17]: -66.2%
GI50 [18]: 990 nM
TGI [18]: 2550 nM
CC50 [18, 19]: 6.53 µM
